Assay results: ChEMBL document CHEMBL4715825, “Synthesis and biological evaluations of marine oxohexadecenoic acids: PPARα/γ dual agonism and anti-diabetic target gene effects” (Eur J Med Chem, 2018)
The source made the active and inactive calls. The rule behind the calls is not given here.

Key:
[1] = target: T1, Retinoic acid receptor RXR-alpha (Homo sapiens) (UniProt P19793); assay: Agonist activity at recombinant human RXRalpha LBD (202 to 462 residues) expressed in African green monkey COS-1 cells at 25 to 50 uM incubated for 18 hrs by luciferase reporter gene assay; assay type: cell-based; details: dose 25-50 µM
T1 sequence (whole entry): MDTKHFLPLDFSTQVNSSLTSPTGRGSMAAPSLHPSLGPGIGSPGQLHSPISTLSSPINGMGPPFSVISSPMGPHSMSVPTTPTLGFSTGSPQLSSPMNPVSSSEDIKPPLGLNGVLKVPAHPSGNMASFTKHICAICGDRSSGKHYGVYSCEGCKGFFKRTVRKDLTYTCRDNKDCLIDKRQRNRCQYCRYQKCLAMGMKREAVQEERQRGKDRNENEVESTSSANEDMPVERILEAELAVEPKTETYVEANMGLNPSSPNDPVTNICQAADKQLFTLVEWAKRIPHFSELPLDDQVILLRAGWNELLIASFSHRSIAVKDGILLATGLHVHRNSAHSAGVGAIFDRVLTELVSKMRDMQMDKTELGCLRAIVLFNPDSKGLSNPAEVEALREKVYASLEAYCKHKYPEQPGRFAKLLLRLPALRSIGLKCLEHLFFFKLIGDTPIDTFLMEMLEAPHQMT
How it was run: (§1)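 Transient Gal4 one-hybrid assay in COS-1 cells (7×10^4 per well), transfected 24 h after seeding. Plasmids were Gal4-DBD fused to the human nuclear receptor LBD, a 5×UAS-SV40 luciferase reporter and pRL-CMV Renilla control. Ligand in DMSO (final 0.1%) was added 5 h post-transfection. Dual-luciferase activity was read after 18 h, expressed as RLU, from three biological replicates in quadruplicate.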

SGBS = assay: Induction of adipogenesis in 8 day differentiated human SGBS cells assessed as increase in UCP1 mRNA expression at 25 uM measured over 12 days by qRT-PCR analysis; assay type: functional, cell-based; details: time 12.0 day
How it was run: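 SGBS preadipocytes (passage P6-P8) were grown to confluence (day 0), then differentiated 4 days in Quickdiff (3FC with 25 nM dexamethasone, 0.5 mM IBMX) supplemented with 25 µM oxo-fatty acid (as BSA complex), then in 3FC medium with medium renewed every fourth day. Cells were harvested on days 0, 4, 8 and 12. mRNA was measured by SYBR green qPCR. Data are mean ± SEM from at least 3 biological replicates run in duplicate.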

[2] = target: T2, Peroxisome proliferator-activated receptor alpha (Homo sapiens) (UniProt Q07869); assay: Agonist activity at human PPARalpha in 8 day differentiated human SGBS cells assessed as increase in ANGPTL4 gene expression at 25 uM incubated for 24 hrs by SYBR-green based qPCR analysis; assay type: cell-based; details: filed as agonist
T2 sequence (whole entry): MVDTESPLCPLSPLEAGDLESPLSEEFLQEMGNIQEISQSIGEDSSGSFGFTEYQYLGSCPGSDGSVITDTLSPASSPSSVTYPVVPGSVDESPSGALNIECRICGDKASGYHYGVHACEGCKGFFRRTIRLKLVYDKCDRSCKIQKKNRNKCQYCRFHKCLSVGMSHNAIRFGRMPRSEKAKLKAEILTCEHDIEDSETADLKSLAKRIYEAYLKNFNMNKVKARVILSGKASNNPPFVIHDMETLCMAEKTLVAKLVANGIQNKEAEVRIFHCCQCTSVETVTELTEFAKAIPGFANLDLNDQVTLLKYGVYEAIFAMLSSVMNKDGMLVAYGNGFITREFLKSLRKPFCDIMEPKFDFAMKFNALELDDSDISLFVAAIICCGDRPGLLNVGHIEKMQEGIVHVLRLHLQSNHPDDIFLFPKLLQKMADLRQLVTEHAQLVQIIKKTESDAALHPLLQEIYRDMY
How it was run: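 SGBS preadipocytes were seeded at passage P6-P8 and grown to confluence. They were differentiated for 4 days in Quickdiff (3FC plus dexamethasone, IBMX and rosiglitazone), then kept in 3FC with medium renewed every fourth day. On day 8, cells were stimulated for 24 h in 3FC with compound:BSA or rosiglitazone. SYBR-green qPCR used gene-specific primers. Data are mean ± SEM of three biological replicates in duplicate.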

[3] = target: T3, Peroxisome proliferator-activated receptor gamma (Homo sapiens) (UniProt P37231); assay: Agonist activity at human PPARgamma in 8 day differentiated human SGBS cells assessed as increase in leptin gene expression at 25 uM incubated for 24 hrs by SYBR-green based qPCR analysis; assay type: cell-based; details: filed as agonist
T3 sequence (whole entry): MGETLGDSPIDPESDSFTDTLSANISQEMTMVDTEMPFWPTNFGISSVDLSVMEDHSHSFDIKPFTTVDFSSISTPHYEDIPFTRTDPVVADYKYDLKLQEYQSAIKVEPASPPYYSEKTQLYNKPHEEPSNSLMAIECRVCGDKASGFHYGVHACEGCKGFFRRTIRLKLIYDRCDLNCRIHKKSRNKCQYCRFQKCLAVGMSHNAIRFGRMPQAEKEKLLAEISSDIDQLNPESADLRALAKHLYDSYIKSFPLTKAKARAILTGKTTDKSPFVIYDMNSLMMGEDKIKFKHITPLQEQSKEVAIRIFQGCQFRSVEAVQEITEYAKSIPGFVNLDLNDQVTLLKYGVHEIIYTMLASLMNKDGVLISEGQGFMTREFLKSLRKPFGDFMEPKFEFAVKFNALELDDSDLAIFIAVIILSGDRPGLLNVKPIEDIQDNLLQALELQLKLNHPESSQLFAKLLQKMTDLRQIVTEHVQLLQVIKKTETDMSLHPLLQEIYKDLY

[4] = target: T4, Peroxisome proliferator-activated receptor gamma (Homo sapiens, UniProt P37231); assay: Agonist activity at recombinant human PPARgamma LBD (205 to 505 residues) expressed in African green monkey COS-1 cells incubated for 18 hrs by luciferase reporter gene assay; assay type: cell-based; how it was run: as §1
T4 sequence (P37231 whole entry): T3 sequence (whole entry)

[5] = target: T2, Peroxisome proliferator-activated receptor alpha (Homo sapiens); assay: Agonist activity at human PPARalpha in human HuH-7 cells assessed as increase in PLIN1 gene expression at 50 uM incubated for 24 hrs by SYBR-green based qPCR analysis; assay type: cell-based; details: filed as agonist
How it was run: (§2)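 Cells were seeded at 2×10^5 per well and treated 24 h later with compound in DMSO (final 0.1%). The next day, cells were washed and scraped into RLT buffer. RNA was isolated, and target gene mRNA was quantified by SYBR-green qPCR with specific primers.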

[6] = target: T2, Peroxisome proliferator-activated receptor alpha (Homo sapiens); assay: Agonist activity at human PPARalpha in human HuH-7 cells assessed as increase in ACSL3 gene expression at 50 uM incubated for 24 hrs by SYBR-green based qPCR analysis; assay type: cell-based; details: filed as agonist; how it was run: as §2
COS-1 = assay: Agonist activity at recombinant full length human PPARalpha/gamma/RXRalpha expressed in African green monkey COS-1 cells assessed as induction of PLIN1 driven luciferase reporter activity at 25 uM incubated for 18 hrs by dual luciferase reporter gene assay; assay type: cell-based; details: filed as agonist
How it was run: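 COS-1 cells were kept in DMEM/10% FBS at 37 °C, 5% CO2, and seeded at 7×10^4 per well. After 24 h they were lipofected with full-length PPAR and RXR expression plasmids, a PLIN1- or CPT1A-driven luciferase reporter and pRL-CMV Renilla control. Compound in DMSO (final 0.1%) was added 5 h later. After 18 h, cells were lysed for Dual-Luciferase readout. Three biological replicates were run in quadruplicate.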

Row | Activity [1] | Activity [2] | Activity [3] | EC50 [4] | Activity [5] | Activity [6] | Structure (SMILES) | Activity (SGBS) | Activity (COS-1)
1 | inactive | Active | Active | 8.5 µM | Active | – | CCCCC/C=C/C(=O)CCCCCCCC(=O)O | Active | –
2 | inactive | – | Active | 10 µM | – | Active | CCCCCCCC(=O)/C=C/CCCCCC(=O)O | Active | Active
